Results as given in ChEMBL document CHEMBL1777776, “Identification of 2-mercaptohexanoic acids as dual inhibitors of 5-lipoxygenase and microsomal prostaglandin E₂ synthase-1” (Bioorg Med Chem, 2011).
The source made the active and inactive calls. The calls are words filed in the database; no cut-off is given here.

How the values were obtained:
[1] = molecular target: T1, Polyunsaturated fatty acid 5-lipoxygenase (Homo sapiens) (UniProt P09917); assay: Inhibition of human recombinant 5-lipoxygenase expressed in Escherichia coli BL21 assessed as enzyme product formation using arachidonic acid as substrate at 1 uM after 10 mins by RP-HPLC analysis
T1 sequence (whole entry): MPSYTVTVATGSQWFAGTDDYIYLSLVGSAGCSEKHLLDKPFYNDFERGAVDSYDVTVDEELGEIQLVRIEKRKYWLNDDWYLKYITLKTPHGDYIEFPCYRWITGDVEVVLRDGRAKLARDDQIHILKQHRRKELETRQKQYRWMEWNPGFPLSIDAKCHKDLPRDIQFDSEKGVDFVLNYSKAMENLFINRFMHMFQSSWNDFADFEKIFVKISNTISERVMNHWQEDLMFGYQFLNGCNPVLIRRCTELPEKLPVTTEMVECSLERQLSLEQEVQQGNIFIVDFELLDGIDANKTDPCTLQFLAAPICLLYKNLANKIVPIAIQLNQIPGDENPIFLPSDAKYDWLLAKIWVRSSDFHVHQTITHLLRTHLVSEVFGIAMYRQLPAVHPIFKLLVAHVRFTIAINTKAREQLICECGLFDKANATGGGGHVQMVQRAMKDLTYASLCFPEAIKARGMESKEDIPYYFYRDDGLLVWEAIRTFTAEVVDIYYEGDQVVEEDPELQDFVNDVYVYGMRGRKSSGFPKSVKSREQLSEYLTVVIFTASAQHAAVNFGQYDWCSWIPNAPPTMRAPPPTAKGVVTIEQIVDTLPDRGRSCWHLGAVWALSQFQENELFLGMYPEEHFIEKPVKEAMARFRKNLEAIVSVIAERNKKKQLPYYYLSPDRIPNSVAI
How it was run: (§1)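 Human 5-LO expressed in E. coli BL21 (pT3-5LO), affinity-purified and used at once. 0.5 µg enzyme in 1 ml PBS/EDTA with 1 mM ATP preincubated with compound 5–10 min at 4 °C, then warmed 30 s at 37 °C. Reaction started with 2 mM CaCl₂ and AA (routinely 20 µM), with or without 1 µM 13(S)-HpODE. Run 10 min at 37 °C, stopped with ice-cold methanol, products analysed by HPLC. Washout: 10-fold dilution (10 to 1 µM).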

[2] = molecular target: T2, Prostaglandin G/H synthase 2 (Homo sapiens) (UniProt P35354); assay: Inhibition of human recombinant COX2 assessed as residual activity at 10 uM after 5 mins
T2 sequence (whole entry): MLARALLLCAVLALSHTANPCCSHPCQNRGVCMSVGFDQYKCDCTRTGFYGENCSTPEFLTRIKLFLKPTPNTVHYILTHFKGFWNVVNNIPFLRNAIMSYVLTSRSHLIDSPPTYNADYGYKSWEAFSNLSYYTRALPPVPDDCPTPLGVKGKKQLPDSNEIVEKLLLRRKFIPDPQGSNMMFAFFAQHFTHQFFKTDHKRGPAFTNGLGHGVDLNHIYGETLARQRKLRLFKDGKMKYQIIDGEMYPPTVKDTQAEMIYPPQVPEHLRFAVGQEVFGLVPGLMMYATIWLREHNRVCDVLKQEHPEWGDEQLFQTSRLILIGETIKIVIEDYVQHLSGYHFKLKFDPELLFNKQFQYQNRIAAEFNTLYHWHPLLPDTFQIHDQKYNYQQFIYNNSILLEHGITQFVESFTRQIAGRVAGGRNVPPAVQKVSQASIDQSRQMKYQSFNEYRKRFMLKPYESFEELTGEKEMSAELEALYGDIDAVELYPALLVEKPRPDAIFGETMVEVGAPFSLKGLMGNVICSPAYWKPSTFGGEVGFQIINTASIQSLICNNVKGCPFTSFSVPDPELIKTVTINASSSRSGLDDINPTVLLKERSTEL
How it was run: (§2)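 Ovine COX-1 (50 units) or human recombinant COX-2 (20 units) in 1 ml 100 mM Tris pH 8 with 5 mM glutathione, 5 µM haemoglobin and 100 µM EDTA. Preincubated with 10 µM compound 5 min at 4 °C, warmed 60 s at 37 °C. Started with AA (5 µM for COX-1, 2 µM for COX-2), run 5 min at 37 °C. 12-HHT extracted and analysed by HPLC. n = 3.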

Prostaglandin E synthase = molecular target: T3, Prostaglandin E synthase (Homo sapiens, UniProt O14684); assay: Inhibition of mPGES-1 in human IL-1beta-stimulated A549 cell microsomes assessed as reduction of PGE2 formation from PGH2 after 15 mins; design: species or system Microsome
T3 sequence (O14684 whole entry): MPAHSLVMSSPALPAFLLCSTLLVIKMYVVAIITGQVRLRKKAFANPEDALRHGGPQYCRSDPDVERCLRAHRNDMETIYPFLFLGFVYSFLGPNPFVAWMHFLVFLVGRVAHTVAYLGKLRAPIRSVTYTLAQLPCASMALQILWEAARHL
How it was run: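 Microsomes from A549 cells stimulated 72 h with IL-1β (1 ng/ml), diluted to 50 µg/ml in 0.1 M potassium phosphate pH 7.4 with 2.5 mM glutathione. Preincubated with compound (1% DMSO final) 15 min at 4 °C. Reaction started with 20 µM PGH₂, run 1 min at 4 °C, stopped with FeCl₂/citric acid containing 11β-PGE₂; PGE₂ quantified. Mean of n = 3–5.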

[3] = molecular target: T4, Polyunsaturated fatty acid 5-lipoxygenase (Homo sapiens, UniProt P09917); assay: Inhibition of 5-lipoxygenase in A23187-stimulated human PMNL assessed as enzyme product formation preincubated 15 mins by RP-HPLC analysis in presence of exogenous arachidonic acid
T4 sequence (P09917 whole entry): T1 sequence (whole entry)
How it was run: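 Freshly isolated human PMNL (5 × 10⁶/ml PGC buffer: PBS pH 7.4, 1 mg/ml glucose, 1 mM CaCl₂) preincubated with compound 15 min at 37 °C. Stimulated with 2.5 µM A23187 plus exogenous AA for 10 min at 37 °C. Stopped with methanol, PGB₁ added as internal standard, lipoxygenase products analysed by HPLC. Mean of n = 3–5.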

A549 = assay: Cytotoxicity against human A549 cells assessed as cell viability at 10 uM after 16 hrs by MTT assay; assay type: cell-based; details: a549, 5 h, in the assay text read “5 hrs” for “16 hrs”
How it was run: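 A549 cells plated at 4 × 10⁴ cells per well, incubated 16 h at 37 °C, 5% CO₂, then exposed to 10 µM compound or DMSO (≤0.3% final) for 5 h. MTT added for 4 h, formazan solubilized with SDS in 20 mM HCl, absorbance at 595 nm read relative to vehicle-treated cells.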

[4] = molecular target: T5, Prostaglandin G/H synthase 1 (Ovis aries) (UniProt P05979); assay: Inhibition of ovine COX1 assessed as residual activity at 10 uM after 5 mins; how it was run: as §2
T5 sequence (whole entry): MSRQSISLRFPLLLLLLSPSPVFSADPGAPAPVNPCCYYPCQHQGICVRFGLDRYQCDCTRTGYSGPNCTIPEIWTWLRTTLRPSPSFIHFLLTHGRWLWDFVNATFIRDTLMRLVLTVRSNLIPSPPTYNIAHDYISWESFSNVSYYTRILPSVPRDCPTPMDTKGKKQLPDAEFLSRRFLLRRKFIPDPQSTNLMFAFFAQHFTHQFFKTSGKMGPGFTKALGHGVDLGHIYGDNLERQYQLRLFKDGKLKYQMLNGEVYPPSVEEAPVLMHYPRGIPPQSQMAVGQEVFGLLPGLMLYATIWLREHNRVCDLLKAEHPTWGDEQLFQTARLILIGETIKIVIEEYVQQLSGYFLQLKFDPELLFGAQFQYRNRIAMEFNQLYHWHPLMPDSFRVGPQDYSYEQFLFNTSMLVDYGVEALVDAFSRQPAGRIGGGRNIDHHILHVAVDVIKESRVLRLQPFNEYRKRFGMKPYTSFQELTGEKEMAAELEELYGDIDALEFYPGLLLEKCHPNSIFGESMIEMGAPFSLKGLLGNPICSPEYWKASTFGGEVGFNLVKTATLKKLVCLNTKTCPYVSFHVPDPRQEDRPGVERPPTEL

[5] = molecular target: T4, Polyunsaturated fatty acid 5-lipoxygenase; assay: Inhibition of human recombinant 5-lipoxygenase expressed in Escherichia coli BL21 assessed as enzyme product formation using arachidonic acid as substrate after 10 mins by RP-HPLC analysis; how it was run: as §1

inhibition [1] | inhibition [2] | IC50 (Prostaglandin E synthase) [nM] | IC50 [3] [nM] | inhibition [4] | IC50 [5] [nM] | SMILES | Activity (A549)
inactive |  |  |  |  |  | CC(C)c1ccc2c(c1)c(SC(C)(C)C)c(CC(C)(C)C(=O)O)n2Cc1ccc(Cl)cc1 | 
 | inactive | 2200 | 1400 | inactive | 4500 | CCCCC(Sc1ccc(OCCCOc2cccc3c2CCCC3)cc1)C(=O)O (configuration not stated) | Non-toxic
